# High-throughput results from PubChem.
# Vif inh: HIV Vif self-association inhibitors, primary screen, imaging, HEK293T, single point. HEK293T cells, Vif self-association by quenched fluorescence, 24 h. inhibition, % at 7.49 µM. 340,000 tested, 0.35% active; in the data active = inhibition above about 50%, passing the limit was not always enough; inconclusive = no clear call, values can overlap the other calls; inactive = below about 31%
# Myeloid diff MLP: induction of myeloid progenitor differentiation, primary screen, cell-based, flow cytometry, MLPCN library | ER-HoxA9 myeloid progenitors, lysozyme-GFP differentiation | calls only at 10 µM | 360,000 tested, 1% active;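 active = normalized GFP-positive differentiation at or above the plate's own cutoff, the solvent-only control mean plus 3 SD; inconclusive = no clear call, values can overlap the other calls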;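 also: cells exposed to compound for four days before flow analysis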
# Casp6 inh: human caspase-6 inhibitors, primary screen, biochemical, VEID-R110 fluorescence, single point, set 2 | P55212 | purified caspase-6, Z-VEID-R110 cleavage fluorescence | inhibition, % at 12.5 µM | 350,000 tested, 0.53% active | AID 686996, 2013;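 active = mean inhibition across replicates at least about 35%, with every replicate also reaching that limit, limit read from the data; inconclusive = only one of the two criteria met; inactive = neither criterion met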;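 also: 0% = median of neutral control wells and 100% = no fluorescence left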
# Target sequence (P55212 24-179 limits assumed): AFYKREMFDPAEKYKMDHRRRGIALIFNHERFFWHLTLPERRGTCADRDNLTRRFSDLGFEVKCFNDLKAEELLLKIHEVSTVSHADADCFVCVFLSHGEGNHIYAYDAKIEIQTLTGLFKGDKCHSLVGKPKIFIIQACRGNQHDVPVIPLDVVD
# Target sequence (P55212 194-293 limits assumed): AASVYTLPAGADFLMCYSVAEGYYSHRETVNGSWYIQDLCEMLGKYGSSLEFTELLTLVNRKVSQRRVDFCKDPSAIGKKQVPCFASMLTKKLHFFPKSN
# T cell modulator: modulators of CD8 T cell-vesicle binding, primary screen, mouse 2C CD8+ T cells, flow cytometry; response (vesicle binding), % at 7 µM; 2C CD8+ T cell-vesicle binding; stronger effect = lower value; 330,000 tested, 0.068% active;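 active = response, share of CD8 T cells binding vesicles, and their 90th percentile fluorescence all below set limits, cut at about 80% in these data, passing the limit was not always enough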;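 also: values below 100% mean blocked vesicle binding to the CD8+ T cells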
#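 Incubation: binding step 1.5 h, 37 °C, antibody labelling 20 min, ice; system: murine 2C transgenic CD8+ T lymphocytes; technique: cytometric PE anti-B7-1 and Alexa647 anti-CD8 signals after 1% paraformaldehyde fixation; also added: QL9-charged Drosophila Ld/ICAM-1/B7-1 vesicles; control set: naked versus QL9-loaded vesicles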
# Numbers without * were called inactive; i = inactive; ? = inconclusive; . = not tested or not shown; + = active, no number. Rows were chosen to be rich in hits. Some 1.4% of all compounds tested hit in one or more screens of this group.
SMILES,Vif inh,Myeloid diff MLP,Casp6 inh,T cell modulator
CO[C@@H]1CN(C)C(=O)c2ccc(NC(=O)c3ccno3)cc2OC[C@@H](C)NC[C@@H]1C,.,.,-2.7,.
COc1ccc2c3c(n(C)c2c1)[C@@H](CO)N(CC1CCOCC1)CC31CCN(Cc2nccs2)CC1,.,.,2.4,.
O=C(NCCN1CCCC1)[C@H]1[C@H](CO)[C@H]2Cn3c(cccc3=O)[C@@H]1N2C(=O)NC1CCCC1,.,.,3.5,.
Oc1ccc(C[C@H]2CN([C@@H](Cc3ccccc3)CN3CCCC3CN3C(=S)NC[C@@H]3Cc3ccccc3)C(=S)N2CC2CCCCC2)cc1 (some centres undefined),.,i,-1.5,.
Cc1cc(C)cc(N(CC(=O)N2CCCCCC2)S(C)(=O)=O)c1,-3.5,.,36.4*,227.8
COc1ccc(S(=O)(=O)Nc2ccc3c(c2)C(=O)N([C@@H](C)CO)C[C@@H](C)[C@H](CN(C)C(=O)Nc2ccc(F)cc2)O3)cc1,.,.,-4.1,.
COc1cccc(NC(=O)N2CC3(C2)[C@@H](c2ccccc2)[C@@H](CO)N3C(=O)C2CCC2)c1,.,.,-0.6,.
C[C@H]1CN([C@@H](C)CO)C(=O)c2cc(-c3cccnc3)cnc2O[C@@H]1CN(C)C(=O)NC1CCCC1,.,.,-0.6,.
O=S(=O)(Nc1nc2ccccc2nc1NCc1ccco1)c1cccs1,11.3,+,.,115.7
CC=Cc1ccc2n(c1=O)C[C@@H]1[C@@H](CO)[C@H](C(=O)NCC3CC3)N(Cc3cccnc3)[C@H]21 (mixture of isomers),.,.,-2.9,.
COC(=O)c1ccc(OC(=O)/C=C/c2ccco2)cc1,-3.5,i,35.8*,278.7
COc1ccc(-n2c(C)cc(C(=O)COC(=O)Cc3n[nH]c(=O)c4ccccc34)c2C)cc1,-10.9,?,1.7,159.0
C[C@@H]1CCCCO[C@H](CN(C)Cc2ccc(Cl)c(Cl)c2)[C@H](C)CN([C@@H](C)CO)C(=O)c2cc(NS(C)(=O)=O)ccc2O1,.,.,1.1,.
NC1=C(Cl)C(=O)c2ccccc2C1=O,-5.1,i,96.7*,.
CC(=O)Nc1ccc2cc3ccc(NC(C)=O)cc3nc2c1,8.4,+,-4.1,299.7
O=C(O)CSc1cc(NS(=O)(=O)c2cccc([N+](=O)[O-])c2)c2ccccc2c1O,13.6,i,68.0*,.
COc1cc(/C=N/Nc2nncc3ccccc23)cc(OC)c1OC,-5.2,+,1.3,169.7
CC(C)NC(=O)Nc1ccc2c(c1)CC(=O)N([C@@H](C)CO)C[C@@H](C)[C@@H](CN(C)C(=O)NC(C)C)O2,.,.,1.0,.
OC[C@H]1O[C@@H](n2cnc3c(NC4CCCC4)ncnc32)[C@H](O)[C@@H]1O,67.1*,i,.,427.3
COc1cccc(Cn2c(NCc3cccnc3)nc3c2c(=O)n(C)c(=O)n3C)c1,0.1,+,.,473.4
Cc1ccc(S(=O)(=O)N(C)C[C@@H]2Oc3cc(C#Cc4ccccc4)ccc3S(=O)(=O)N([C@@H](C)CO)C[C@@H]2C)cc1,.,.,39.1*,.
Cc1c(=O)n(OCc2ccccn2)c2ccccc2[n+]1[O-],4.2,i,.,693.0
COc1ccc2cc(-c3cc(C(=O)OCC(=O)NC4CCS(=O)(=O)C4)c4ccccc4n3)ccc2c1 (centres undefined),51.8*,i,.,328.9
Cc1ccc(S(=O)(=O)N2CCN(Cc3csc(C)n3)CC2)cc1,1.8,+,-1.0,321.9
Cc1ccc(N2C(=O)c3ccccc3C2C(=O)c2ccc(O)cc2O)cc1 (centres undefined),4.5,i,73.8*,158.9
SMILES,Vif inh,Myeloid diff MLP,Casp6 inh,T cell modulator
CC(=O)Nc1cccc(NC(=O)c2cc(-c3ccccn3)nc3ccc(Cl)cc23)c1,69.8*,i,-1.3,179.1
NC1=NC2(CCCCC2)N(c2ccc(F)cc2)C(N)=N1,6.9,i,.,108.2
CC1C/C=C/C=C/C=C/C=C/C(O[C@@H]2O[C@H](C)[C@@H](O)[C@H](N)[C@@H]2O)CC2OC(O)(CC(O)CC3OC3/C=C/C(=O)O1)CC(O)C2C(=O)O (some centres undefined),.,.,44.6*,.
COC(=O)c1ccc(NCc2cc(O)ccc2O)cc1O,85.1*,i,2.5,.
O=C1/C(=C/c2ccco2)SC(=S)N1C1CCS(=O)(=O)C1 (centres undefined),6.2,i,22.1,416.3
O=C(NCCc1ccccc1)c1cccc2c(-c3ccc(F)c(F)c3)coc12,8.2,i,45.3*,.
COc1cccc(NC(=O)Cn2c(=O)n(C)c(=O)c3sc4c(c32)COC(C)(C)C4)c1,-0.8,i,43.9*,270.0
C[C@H]1CN([C@@H](C)CO)C(=O)c2cc(-c3cccc(C#N)c3)cnc2O[C@H]1CN(C)Cc1ccncc1,.,.,-0.4,.
CC(C)OC(=O)c1cc(C(=O)c2cc(Br)ccc2O)coc1=N,-12.1,i,-3.4,264.2
CCC(C)NCC(=O)Nc1ccc(-c2nc3cc(NC(=O)CNC(C)CC)ccc3o2)cc1 (centres undefined),11.7,+,.,208.7
